Results as given in ChEMBL document CHEMBL1148810, “Design, synthesis, and preliminary pharmacological evaluation of new quinoline derivatives as nicotinic ligands” (J Med Chem, 2007).
Activity calls are given as the source filed them.

Experiments:
[1] = molecular target: Neuronal acetylcholine receptor subunit alpha-7 (Rattus norvegicus, UniProt Q05941); experiment: Displacement of [3H]alpha-bungarotoxin from alpha-7 nAChR in rat cerebral cortex; format: tissue-based
[2] = molecular target: T1, Neuronal acetylcholine receptor; alpha4/beta2 (Rattus norvegicus, UniProt P09483+P12390); experiment: Displacement of [3H]epibatidine from alpha-4-beta-2 nAChR in rat cerebral cortex; format: tissue-based
Outline: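 Rat cerebral cortex was used in competition binding against [³H]-epibatidine, with amines tested as oxalate salts. Ki values were derived, and subtype selectivity was taken from comparison with Ki values obtained on the same tissue.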

[3] = molecular target: T1, Neuronal acetylcholine receptor; alpha4/beta2; experiment: Displacement of [3H]cytisine from alpha-4-beta-2 nAChR in rat cerebral cortex; format: tissue-based
Outline: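 Rat cerebral cortex membranes labelled with [³H]-cytisine, which marks α4β2* receptors. Compounds were tested for displacement up to 10 µM, with amines used as oxalate salts. Ki values were determined.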

Mus musculus = experiment: Analgesic activity in mouse at 5 mg/kg, ip by hot plate test […]; format: functional, organism-based; parameters: dose 5 mg/kg
Outline: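 Mice were placed on a stainless steel surface held at 52.5 ± 0.1 °C, and dosing was i.p. at 5 mg/kg. Paw-licking latency (s) was timed by stopwatch before and 15, 30, 45 and 60 min after dosing. Mice with pretest scores below 12 or above 18 s were excluded, and the cutoff was 45 s. Ten mice per group; mean ± SEM.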

T1 sequence (P09483 whole entry): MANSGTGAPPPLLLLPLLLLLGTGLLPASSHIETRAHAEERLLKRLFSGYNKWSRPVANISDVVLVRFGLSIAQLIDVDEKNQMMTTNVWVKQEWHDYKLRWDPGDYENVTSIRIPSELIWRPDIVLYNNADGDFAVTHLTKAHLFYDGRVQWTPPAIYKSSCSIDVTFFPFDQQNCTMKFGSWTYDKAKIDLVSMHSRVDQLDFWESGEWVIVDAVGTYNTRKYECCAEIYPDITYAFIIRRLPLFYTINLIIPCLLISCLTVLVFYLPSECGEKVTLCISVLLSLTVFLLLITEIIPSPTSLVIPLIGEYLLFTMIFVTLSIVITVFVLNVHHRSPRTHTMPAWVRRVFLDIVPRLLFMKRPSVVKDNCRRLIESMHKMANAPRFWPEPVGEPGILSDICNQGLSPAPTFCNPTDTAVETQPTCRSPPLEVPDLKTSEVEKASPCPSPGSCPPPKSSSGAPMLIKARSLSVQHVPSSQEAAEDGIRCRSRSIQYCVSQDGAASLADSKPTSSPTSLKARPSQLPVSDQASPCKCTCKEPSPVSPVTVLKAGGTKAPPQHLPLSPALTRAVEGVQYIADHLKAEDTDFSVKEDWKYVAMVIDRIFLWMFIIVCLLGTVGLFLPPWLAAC
T1 sequence (P12390 whole entry): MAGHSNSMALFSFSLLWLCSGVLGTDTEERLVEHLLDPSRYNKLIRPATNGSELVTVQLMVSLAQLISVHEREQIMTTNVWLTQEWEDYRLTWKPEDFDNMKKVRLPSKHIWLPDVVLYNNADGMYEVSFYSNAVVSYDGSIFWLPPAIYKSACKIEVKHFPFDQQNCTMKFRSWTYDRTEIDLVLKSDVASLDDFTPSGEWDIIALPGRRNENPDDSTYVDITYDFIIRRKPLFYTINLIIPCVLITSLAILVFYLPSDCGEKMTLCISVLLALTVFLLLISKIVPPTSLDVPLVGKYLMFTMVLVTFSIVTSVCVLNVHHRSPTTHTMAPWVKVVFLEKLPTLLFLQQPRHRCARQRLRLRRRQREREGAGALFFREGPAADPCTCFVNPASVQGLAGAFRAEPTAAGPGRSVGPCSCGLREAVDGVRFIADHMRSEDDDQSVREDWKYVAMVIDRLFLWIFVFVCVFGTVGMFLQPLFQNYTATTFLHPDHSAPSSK
Neuronal acetylcholine receptor subunit alpha-7, sequence (Q05941 whole entry): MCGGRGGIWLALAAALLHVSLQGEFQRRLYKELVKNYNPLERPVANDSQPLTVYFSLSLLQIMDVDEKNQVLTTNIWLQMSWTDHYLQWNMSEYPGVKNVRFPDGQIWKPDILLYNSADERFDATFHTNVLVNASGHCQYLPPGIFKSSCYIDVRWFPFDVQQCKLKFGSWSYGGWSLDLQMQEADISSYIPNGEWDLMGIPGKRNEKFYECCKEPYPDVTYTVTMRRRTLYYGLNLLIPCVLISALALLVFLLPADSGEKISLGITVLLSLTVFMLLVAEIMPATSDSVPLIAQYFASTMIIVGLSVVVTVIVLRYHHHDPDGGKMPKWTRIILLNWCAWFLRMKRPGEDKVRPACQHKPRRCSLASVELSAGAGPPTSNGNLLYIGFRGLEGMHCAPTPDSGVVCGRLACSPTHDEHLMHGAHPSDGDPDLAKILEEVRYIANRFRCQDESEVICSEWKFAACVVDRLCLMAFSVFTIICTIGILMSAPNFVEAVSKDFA

C[N+]1(C)CCC[C@@H]1c1ccc2ncccc2c1
Ki [1]: 90 nM
Ki [2]: 1400 nM
Ki [3]: 220 nM

CN1CCCC1c1ccc2ncccc2c1 (racemic)
Activity (Mus musculus): Dose-dependent effect
Ki [3]: 132 nM

C[N+](C)(C)CCC#Cc1ccc2ncccc2c1
Ki [1]: 142 nM
Ki [2]: 6800 nM

CN1CCC[C@H]1c1ccc2ncccc2c1
Ki [1]: 42000 nM
Ki [2]: 124 nM
Ki [3]: 90 nM

C[N+]1(C)CCCC1c1ccc2ncccc2c1 (racemic)
Activity (Mus musculus): Dose-dependent effect
Ki [3]: 45 nM

C[N+]1(C)CCC[C@H]1c1ccc2ncccc2c1
Ki [1]: 1570 nM
Ki [2]: 42 nM
Activity (Mus musculus): Active
Ki [3]: 16 nM

CN1CCC[C@@H]1c1ccc2ncccc2c1
Ki [1]: 8100 nM
Ki [2]: 2100 nM
Ki [3]: 1950 nM
